Compound activity: PubChem, Broad Institute
S100A4 inh HTS – S100A4-myosin IIA interaction inhibition | inhibition, % at 10.7 µM | S100A4/TAMRA-MyoIIA peptide fluorescence polarization | AID 652163 | 0.14% of 360,000 active;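 active = mean inhibition of at least 70% across replicates, with every replicate also reaching that level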
Target sequence (P26447 whole entry, looked up): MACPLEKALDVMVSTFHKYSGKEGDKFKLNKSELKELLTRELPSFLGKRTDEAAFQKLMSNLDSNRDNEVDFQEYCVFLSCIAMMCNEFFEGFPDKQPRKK
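incubation = readout 5 min after mixing, signal stable up to 60 min | system = S100A4 monomer protein | buffer or medium = HEPES pH 7.2 with CaCl2, KCl, NaCl, DTT, Triton | benchmarks = neutral control DMSO, positive control TFP | also added = fluorescent myosin IIA peptide, 5 nM | compound dosing = one concentration per compound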
MLL AF4-AF9 inh – MLL-AF4/AF9 protein interaction inhibition. AlphaScreen, biotin-AF4 peptide binding to FLAG-AF9. inhibition, % at 10 µM. 0.47% of 350,000 active;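 active = every replicate reaching a set inhibition limit, whatever the replicate mean, cut at about 25% in these data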;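 also: 0% = plate neutral control median and 100% = total signal loss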
PfHsp90 yeast 2 – inhibits growth of yeast expressing Plasmodium falciparum Hsp90; AID 504621; inhibition, % at 9.4 µM; S. cerevisiae expressing PfHsp90, BacTiter-Glo ATP, 48 h; yeast lacking PDR1 and PDR3 efflux regulators; 0.32% of 310,000 active;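 active = every replicate shows inhibition above about 80%, whatever the replicate mean, limit read from the data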;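 also: 0% = DMSO neutral controls and 100% = 20 µM radicicol positive controls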
DENV2 CPE – inhibitors of DENV2 cytopathic effect. 1.7% of 350,000 active. DENV2-infected cells, cytopathic effect rescue, plate reader. CPE inhibition, % at 9.99 µM; in the data active = CPE inhibition above about 20%, passing the limit was not always enough; tested in BHK-21 cells;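 also: 0% = median of neutral control wells and 100% = median of positive control wells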
Ecoli rRNA inh – inhibits bacterial ribosomal RNA function over humanized ribosomes. GFP signal change (wild-type ribosome), % (concentration not given with the values). 1.6% of 350,000 active. E. coli WT GFP vs humanized-ribosome RFP mutants, fluorescence, 24 h; active compounds read low; DMSO median 0, no signal -100;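 active = significant combined selectivity score with lowered wild-type GFP, culture density cut under 30%, mutant RFP and density less affected; inactive = any of these conditions unmet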
Cneo AK release – Cryptococcus neoformans lysis via adenylate kinase release; 0.2% of 360,000 active; C. neoformans lysis, adenylate kinase release luminescence, 4 h; normalised: neutral wells 0, clomiphene wells 100; AID 651654; lysis activity, % at 15 µM;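 active = mean lysis activity across replicates of at least 80%, whatever share of replicates individually reach that level; inactive = mean lysis activity below 80%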
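Material – Cryptococcus neoformans yeast cells · Quantity – 5 × 10^6 yeast cells/mL · Buffer or medium – YPD medium · Compound – single dose · Timing – 4 h static compound exposure, 37 °C, read 1 h post-reagent · Signal – adenylate kinase release luminescence · Read-out basis – lysis from increased AK signal · Benchmarks – Clomiphene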
* = called active by the depositor; x = no result shown; + = active, no number. In the library only some 3.2% were active in any assay of this set; here they are far more common.

SMILES | S100A4 inh HTS | MLL AF4-AF9 inh | PfHsp90 yeast 2 | DENV2 CPE | Ecoli rRNA inh | Cneo AK release
Cc1c(NC(=O)c2ccc(-c3ccc([N+](=O)[O-])cc3Cl)o2)c(=O)n(-c2ccccc2)n1C | -2 | 2 | 21 | 2 | -22* | x
CCc1ccccc1Nc1ncnc2ccccc12 | -6 | -2 | 0 | -6 | -17 | 1
C[C@H]1CN([C@@H](C)CO)C(=O)c2cccc(NC(=O)Nc3ccc(C(F)(F)F)cc3)c2O[C@@H]1CN(C)CC1CC1 | 1 | 0 | x | 31* | -12 | -5
O=C(C[C@@H]1C[C@@H]2c3cc(NC(=O)Cc4ccncc4)ccc3O[C@@H]2[C@@H](CO)O1)NCC1CC1 | -2 | -1 | x | 16 | 3 | -2
Cc1ccc(-n2nc(C)c(Sc3ccccc3[N+](=O)[O-])c2N)cc1 | 6 | 19 | -24 | 5 | -42* | x
C[C@H]1CCCCO[C@H](CN(C)Cc2ccc(C(=O)O)cc2)[C@@H](C)CN([C@@H](C)CO)C(=O)c2cc(NS(=O)(=O)c3ccc(F)cc3)ccc2O1 | -1 | -5 | x | 2 | 3 | -12
CC(C)NC(=O)Nc1ccc2c(c1)C(=O)N([C@H](C)CO)C[C@H](C)[C@H](CN(C)Cc1ccncc1)OCCCC[C@H](C)O2 | 24 | 5 | x | 4 | -3 | 114*
O=C(N[C@@H]1CC[C@H](CC(=O)N2CCN(c3ccccc3)CC2)O[C@@H]1CO)c1ccccc1 | 2 | 0 | x | 1 | 2 | -4
CC(C)Oc1ccc(S(=O)(=O)N2CCOCC2)cc1NC(=O)Cc1ccsc1 | -8 | 0 | 7 | 42* | -6 | 7
Cc1ccccc1NC(=O)Cn1nnc(-c2ccc(N3CCOCC3)cc2)n1 | x | x | x | x | x | 1
O=C(CN1CCOCC1)NCC[C@H]1CC[C@H](NC(=O)Cc2ccccn2)[C@H](CO)O1 | -5 | 7 | x | -1 | 2 | 51
CC(C)Cc1cc(C(=O)NCCCN2CCOCC2)no1 | 151* | 0 | 0 | -1 | 10 | 0
CC(=O)N1CC2(C1)[C@H](c1ccccc1)[C@H](CO)N2CC1CCOCC1 | 0 | -2 | x | -6 | 5 | x
C[C@H](CO)N1C[C@H](C)[C@H](CN(C)C(=O)Nc2ccccc2)OCCCC[C@H](C)Oc2ccc(NC(=O)Nc3ccc(C(F)(F)F)cc3)cc2C1=O | x | x | x | x | 2 | x
O=C(O)c1ccc(N/N=C/c2ccc(-c3cccc(Cl)c3)o2)cc1 | 3 | 4 | 104* | -6 | -39* | -3
O=C(c1ccccc1)N1CC2(C1)[C@H](c1ccccc1)[C@@H](CO)N2C(=O)CC1CC1 | -9 | -2 | x | 26* | 1 | x
C[C@@H]1CN([C@H](C)CO)C(=O)c2cccc(NC(=O)Nc3ccc4c(c3)OCO4)c2O[C@H]1CN(C)CC1CCCCC1 | x | x | x | x | -13 | x
CC(C)NC(=O)N1C[C@@H]2[C@H](c3ccccc31)[C@@H](CO)N2C(=O)c1ccccc1 | 48 | 0 | x | 29* | 4 | -10
O=C(Nc1ccc(S(=O)(=O)N2CCCCC2)cc1)C1CC(=O)N(Cc2ccccc2)C1 (stereo not drawn) | + | -38 | x | 0 | -1 | 2
Cc1cc(C)cc(C(=O)NC(CC(N)=O)c2ccc(N3CCC(Cc4ccccc4)CC3)c([N+](=O)[O-])c2)c1 (stereo not drawn) | -2 | x | 21 | 123* | 7 | -2
O=S(=O)(c1ccc(F)cc1)N1CCCNCC1 | -5 | -3 | 4 | -1 | 10 | 3
CCOC(=O)c1c(C)[nH]c(C(=O)Nc2ccc(NC(C)=O)cc2)c1C | -2 | 1 | 19 | -2 | -27* | x
CCc1ccccc1NC(=S)NCC1CCN(c2ccc(OC)cc2)C1 (stereo not drawn) | -4 | 16 | 7 | 8 | -18* | 0
CCN(c1ccccc1)S(=O)(=O)c1ccc2c(c1)N(C(C)=O)CCO2 | 0 | 0 | 11 | 3 | 3 | 0
CC(=O)N1CC2(C1)[C@@H](c1ccccc1)[C@@H](CO)N2CC1CCOCC1 | 2 | 0 | x | 22* | 5 | x
CC(=O)Nc1cccc2c1O[C@@H](CN(C)S(C)(=O)=O)[C@@H](C)CN(C)C2=O | x | x | x | x | 1 | x
O=c1ccc2[n+]([O-])c3ccc(O)cc3oc-2c1 | + | 43* | 31 | -7 | 7 | x
O=C(Nc1nnc([C@H]2C[C@H](O)[C@@H](CO)O2)s1)Nc1cccc(Cl)c1Cl | -3 | 3 | x | -6 | -25* | -2
CN1C(=O)/C(=N/OC(=O)c2ccccc2)c2ccccc21 | x | x | 137* | x | x | x
